Values after ≈ are worked out from the molar mass of the structure shown. Active and inactive are the calls of the source. The calls are words filed in the database; no cut-off is given here.
How the values were obtained:
Mycobacterium avium [1] = test: Antimycobacterial activity against isoniazid, rifampicin, ethambutol and ofloxacin-resistant Mycobacterium avium My 330/88 after 21 days; format: functional; conditions: My 330/88, 504 h
Procedure, shortened: (§1)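 Micromethod MIC in Šula's semisynthetic medium at 37 °C. Compounds added in DMSO at 1000 down to 0.032 µmol/L. Isoniazid standard in sterile water at 0.5–250 µmol/L. Inocula: H37Rv 10^3, M. avium 10^5, M. kansasii 10^4. Read at 14 and 21 d, plus 7 d for M. kansasii.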

Mycobacterium avium [2] = test: Antimycobacterial activity against isoniazid, rifampicin, ethambutol and ofloxacin-resistant Mycobacterium avium My 330/88 after 14 days; format: functional; conditions: My 330/88, 336 h; procedure, shortened: as §1
[3] = tested on: Mycobacterium tuberculosis; test: Antimycobacterial activity against Mycobacterium tuberculosis H37Rv My 331/88 after 21 days; format: functional; conditions: H37Rv My 331/88, 504 h; procedure, shortened: as §1
[4] = tested on: Mycobacterium tuberculosis; test: Antimycobacterial activity against Mycobacterium tuberculosis H37Rv My 331/88 after 14 days; format: functional; conditions: H37Rv My 331/88, 336 h; procedure, shortened: as §1
[5] = tested on: Trichophyton mentagrophytes; test: Antifungal activity against Trichophyton mentagrophytes 445 after 120 hrs by broth microdilution method; format: functional; conditions: Trichophyton mentagrophytes, 445, 120 h
Procedure, shortened: (§2)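 Filamentous dermatophyte tested by broth microdilution in RPMI 1640 with glutamine, fluconazole as reference. Value expressed as IC50 relative to growth control. Read at 72 and 120 h.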

[6] = tested on: Trichophyton mentagrophytes; test: Antifungal activity against Trichophyton mentagrophytes 445 after 72 hrs by broth microdilution method; format: functional; conditions: Trichophyton mentagrophytes, 445, 72 h; procedure, shortened: as §2
Lichtheimia corymbifera [7] = test: Antifungal activity against Absidia corymbifera 272 after 48 hrs by broth microdilution method; format: functional; conditions: Lichtheimia corymbifera, 272, 48 h
Procedure, shortened: (§3)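 Broth microdilution in RPMI 1640 with glutamine, fluconazole as reference. For yeasts, MIC is ≥80% growth reduction (IC80) versus control. For filamentous fungi, the value is expressed as IC50. Readings at 24 and 48 h.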

Lichtheimia corymbifera [8] = test: Antifungal activity against Absidia corymbifera 272 after 24 hrs by broth microdilution method; format: functional; conditions: Lichtheimia corymbifera, 272, 24 h; procedure, shortened: as §3
Aspergillus fumigatus [9] = test: Antifungal activity against Aspergillus fumigatus 231 after 48 hrs by broth microdilution method; format: functional; conditions: Aspergillus fumigatus, 231, 48 h; procedure, shortened: as §3
Aspergillus fumigatus [10] = test: Antifungal activity against Aspergillus fumigatus 231 after 24 hrs by broth microdilution method; format: functional; conditions: Aspergillus fumigatus, 231, 24 h; procedure, shortened: as §3
Trichosporon asahii [11] = test: Antifungal activity against Trichosporon asahii 1188 after 48 hrs by broth microdilution method; format: functional; conditions: Trichosporon asahii, 1188, 48 h; procedure, shortened: as §3
Trichosporon asahii [12] = test: Antifungal activity against Trichosporon asahii 1188 after 24 hrs by broth microdilution method; format: functional; conditions: Trichosporon asahii, 1188, 24 h; procedure, shortened: as §3
Pichia kudriavzevii [13] = test: Antifungal activity against Candida krusei E28 after 48 hrs by broth microdilution method; format: functional; conditions: E28, 48 h; procedure, shortened: as §3
Pichia kudriavzevii [14] = test: Antifungal activity against Candida krusei E28 after 24 hrs by broth microdilution method; format: functional; conditions: E28, 24 h; procedure, shortened: as §3
Candida albicans [15] = test: Antifungal activity against Candida albicans ATCC 44859 after 48 hrs by broth microdilution method; format: functional; conditions: ATCC 44859, 48 h; procedure, shortened: as §3
Candida albicans [16] = test: Antifungal activity against Candida albicans ATCC 44859 after 24 hrs by broth microdilution method; format: functional; conditions: ATCC 44859, 24 h; procedure, shortened: as §3
Nakaseomyces glabratus = test: Antifungal activity against Candida glabrata 20/I at 500 micromol/L after 24 to 48 hrs by broth microdilution method; format: functional, organism-based; procedure, shortened: as §3
Candida tropicalis = test: Antifungal activity against Candida tropicalis 156 at 500 micromol/L after 24 to 48 hrs by broth microdilution method; format: functional, organism-based; procedure, shortened: as §3
Pseudomonas aeruginosa = test: Antibacterial activity against Pseudomonas aeruginosa CCM 1961 at 500 micromol/L after 24 to 48 hrs by broth microdilution method; format: functional, organism-based
Procedure, shortened: (§4)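 Broth microdilution in Mueller–Hinton broth, compounds dissolved in DMSO, tested over a dilution series from 500 downward. MIC taken as ≥95% growth reduction (IC95) versus drug-free control. Benzylpenicillin comparator. Readings at 24 and 48 h.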

Klebsiella pneumoniae [17] = test: Antibacterial activity against ESBL-positive Klebsiella pneumoniae J 14368/08 at 500 micromol/L after 24 to 48 hrs by broth microdilution method; format: functional, organism-based; procedure, shortened: as §4
Klebsiella pneumoniae [18] = test: Antibacterial activity against Klebsiella pneumoniae D 11750/08 at 500 micromol/L after 24 to 48 hrs by broth microdilution method; format: functional, organism-based; procedure, shortened: as §4
Escherichia coli = test: Antibacterial activity against Escherichia coli CCM 4517 at 500 micromol/L after 24 to 48 hrs by broth microdilution method; format: functional, organism-based; procedure, shortened: as §4
Enterococcus sp. = test: Antibacterial activity against Enterococcus sp. J 14365/08 at 500 micromol/L after 24 to 48 hrs by broth microdilution method; format: functional, organism-based; procedure, shortened: as §4
[19] = tested on: Staphylococcus epidermidis; test: Antibacterial activity against Staphylococcus epidermidis H 6966/08 after 48 hrs by broth microdilution method; format: functional; conditions: H 6966/08, 48 h; procedure, shortened: as §4
[20] = tested on: Staphylococcus epidermidis; test: Antibacterial activity against Staphylococcus epidermidis H 6966/08 after 24 hrs by broth microdilution method; format: functional; conditions: H 6966/08, 24 h; procedure, shortened: as §4
Staphylococcus aureus [21] = test: Antibacterial activity against methicillin-resistant Staphylococcus aureus H 5996/08 after 48 hrs by broth microdilution method; format: functional; conditions: H 5996/08, 48 h; procedure, shortened: as §4
Staphylococcus aureus [22] = test: Antibacterial activity against methicillin-resistant Staphylococcus aureus H 5996/08 after 24 hrs by broth microdilution method; format: functional; conditions: H 5996/08, 24 h; procedure, shortened: as §4
Staphylococcus aureus [23] = test: Antibacterial activity against Staphylococcus aureus CCM 4516/08 after 48 hrs by broth microdilution method; format: functional; conditions: CCM 4516/08, 48 h; procedure, shortened: as §4
Staphylococcus aureus [24] = test: Antibacterial activity against Staphylococcus aureus CCM 4516/08 after 24 hrs by broth microdilution method; format: functional; conditions: CCM 4516/08, 24 h; procedure, shortened: as §4
Mycobacterium kansasii [25] = test: Antimycobacterial activity against Mycobacterium kansasii 6509/96 after 21 days; format: functional; conditions: 6509/96, 504 h; procedure, shortened: as §1
Mycobacterium kansasii [26] = test: Antimycobacterial activity against Mycobacterium kansasii 6509/96 after 14 days; format: functional; conditions: 6509/96, 336 h; procedure, shortened: as §1
Mycobacterium kansasii [27] = test: Antimycobacterial activity against Mycobacterium kansasii 6509/96 after 7 days; format: functional; conditions: 6509/96, 168 h; procedure, shortened: as §1
Mycobacterium kansasii [28] = test: Antimycobacterial activity against Mycobacterium kansasii My 235/80 after 21 days; format: functional; conditions: My 235/80, 504 h; procedure, shortened: as §1
Mycobacterium kansasii [29] = test: Antimycobacterial activity against Mycobacterium kansasii My 235/80 after 14 days; format: functional; conditions: My 235/80, 336 h; procedure, shortened: as §1
HepG2 = test: Cytotoxicity against human HepG2 cells after 24 hrs by CellTiter assay; format: cell-based; conditions: HepG2, 24 h
Procedure, shortened: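 HepG2 cells (passage 27–33) in MEM with 10% FBS, L-glutamine and NEAA, seeded at 1×10^4 per well. Treated next day with compounds at 0.1–100 µM (or 0.1–25 µmol/L), triplicates, <1% DMSO, for 24 h at 37 °C, 5% CO2. MTS reagent added for 2 h, absorbance read at 490 nm. IC50 taken against untreated (100%) and 10% DMSO (0%) controls.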

Mycobacterium kansasii [30] = test: Antimycobacterial activity against Mycobacterium kansasii My 235/80 after 7 days; format: functional; conditions: My 235/80, 168 h; procedure, shortened: as §1

| SMILES | MIC (Mycobacterium avium [1]) | MIC (Mycobacterium avium [2]) | MIC [3] | MIC [4] | MIC50 [5] | MIC50 [6] | MIC50 (Lichtheimia corymbifera [7]) | MIC50 (Lichtheimia corymbifera [8]) | MIC50 (Aspergillus fumigatus [9]) | MIC50 (Aspergillus fumigatus [10]) | MIC80 (Trichosporon asahii [11]) | MIC80 (Trichosporon asahii [12]) | MIC80 (Pichia kudriavzevii [13]) | MIC80 (Pichia kudriavzevii [14]) | MIC80 (Candida albicans [15]) | MIC80 (Candida albicans [16]) | Activity (Nakaseomyces glabratus) | Activity (Candida tropicalis) | Activity (Pseudomonas aeruginosa) | Activity (Klebsiella pneumoniae [17]) | also measured |
| --- | --- | --- | --- | --- | --- | --- | --- | --- | --- | --- | --- | --- | --- | --- | --- | --- | --- | --- | --- | --- | --- |
| CCOP(=O)(OCC)Oc1ccc(Cl)cc1C(=O)Nc1ccc(Cl)cc1 | 8 µM (≈ 3.35 µg/mL) | 8 µM (≈ 3.35 µg/mL) | 4 µM (≈ 1.67 µg/mL) | 4 µM (≈ 1.67 µg/mL) | 500 µM (≈ 209 µg/mL) | 500 µM (≈ 209 µg/mL) | > 500 µM | > 500 µM | > 500 µM | > 500 µM | > 500 µM | > 500 µM | > 500 µM | > 500 µM | > 500 µM | > 500 µM | inactive | inactive | inactive | inactive | Activity (Klebsiella pneumoniae [18]): inactive; Activity (Escherichia coli): inactive; Activity (Enterococcus sp.): inactive; MIC95 [19]: 250 µM (≈ 105 µg/mL); MIC95 [20]: 125 µM (≈ 52.3 µg/mL); MIC95 (Staphylococcus aureus [21]): 250 µM (≈ 105 µg/mL); MIC95 (Staphylococcus aureus [22]): 125 µM (≈ 52.3 µg/mL); MIC95 (Staphylococcus aureus [23]): 125 µM (≈ 52.3 µg/mL); MIC95 (Staphylococcus aureus [24]): 62.5 µM (≈ 26.1 µg/mL); MIC (Mycobacterium kansasii [25]): 8 µM (≈ 3.35 µg/mL); MIC (Mycobacterium kansasii [26]): 8 µM (≈ 3.35 µg/mL); MIC (Mycobacterium kansasii [27]): 8 µM (≈ 3.35 µg/mL); MIC (Mycobacterium kansasii [28]): 8 µM (≈ 3.35 µg/mL); MIC (Mycobacterium kansasii [29]): 8 µM (≈ 3.35 µg/mL); IC50 (HepG2): 13 µM; MIC (Mycobacterium kansasii [30]): 8 µM (≈ 3.35 µg/mL) |
| CCOP(=O)(OCC)Oc1ccc(Cl)cc1C(=O)Nc1ccc(Br)cc1 | 8 µM (≈ 3.7 µg/mL) | 8 µM (≈ 3.7 µg/mL) | 2 µM (≈ 0.925 µg/mL) | 2 µM (≈ 0.925 µg/mL) | 250 µM (≈ 116 µg/mL) | 250 µM (≈ 116 µg/mL) | > 500 µM | > 500 µM | > 500 µM | > 500 µM | > 500 µM | > 500 µM | > 500 µM | > 500 µM | > 500 µM | > 500 µM | inactive | inactive | inactive | inactive | Activity (Klebsiella pneumoniae [18]): inactive; Activity (Escherichia coli): inactive; Activity (Enterococcus sp.): inactive; MIC95 [19]: 125 µM (≈ 57.8 µg/mL); MIC95 [20]: 125 µM (≈ 57.8 µg/mL); MIC95 (Staphylococcus aureus [21]): > 500 µM; MIC95 (Staphylococcus aureus [22]): > 500 µM; MIC95 (Staphylococcus aureus [23]): 125 µM (≈ 57.8 µg/mL); MIC95 (Staphylococcus aureus [24]): 125 µM (≈ 57.8 µg/mL); MIC (Mycobacterium kansasii [25]): 8 µM (≈ 3.7 µg/mL); MIC (Mycobacterium kansasii [26]): 8 µM (≈ 3.7 µg/mL); MIC (Mycobacterium kansasii [27]): 4 µM (≈ 1.85 µg/mL); MIC (Mycobacterium kansasii [28]): 8 µM (≈ 3.7 µg/mL); MIC (Mycobacterium kansasii [29]): 8 µM (≈ 3.7 µg/mL); IC50 (HepG2): 1.56 µM; MIC (Mycobacterium kansasii [30]): 4 µM (≈ 1.85 µg/mL) |

Reference: ChEMBL document CHEMBL3102784, “Salicylanilide diethyl phosphates: synthesis, antimicrobial activity and cytotoxicity” (Bioorg Med Chem, 2014)
